The results in this text go back to ChEMBL document CHEMBL1147206, “Synthetic cinnamylphenol derivatives as cancer chemopreventive agents” (2007).

Test [1] relates to Human gammaherpesvirus 4. Briefly: TPA-induced EBV early antigen activation in Raji cells at 32 nmol relative to control.
In test [2] the test system is Human gammaherpesvirus 4. In words: TPA-induced EBV early antigen activation in Raji cells at 3.2 nmol relative to control.
The test system of test [3] is Raji. Briefly: Survival of Raji cells at 32 nmol by trypan blue staining method. The test is classed as functional, Homo sapiens. The essentials: (§1)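 Raji cells (EBV genome-carrying, non-producer) grown to 10⁶ cells/mL, centrifuged, resuspended in RPMI 1640 with 10% FCS, 4 mM n-butyric acid and 32 pmol TPA (20 ng/mL), plus test compound in DMSO (32, 16, 3.2 or 0.32 nmol; 1000–10 mol ratio/TPA). Incubated 37 °C, 48 h; viability counted by hemocytometer with Trypan Blue; ≥60% survival required.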

The test system of test [4] is Raji. Briefly: Survival of Raji cells at 16 nmol by trypan blue staining method. Format: functional, Homo sapiens. The essentials: as §1
In test [5] the test system is Human gammaherpesvirus 4. Briefly: TPA-induced EBV early antigen activation in Raji cells at 16 nmol relative to control.
Test [6] is filed under the species Mus musculus. In words: Inhibition of TPA-induced skin tumor in SENCAR mouse assessed as reduction of skin papilloma at 85 nmol after 20 weeks. Format: functional. More on the design: scale not given: the % may be the effect or the level left.
The species entered for test [7] is Mus musculus. Briefly: Inhibition of TPA-induced skin tumor in SENCAR mouse assessed as reduction of skin papilloma at 85 nmol after 10 weeks. Also on record: scale not given: the % may be the effect or the level left. Format: functional.
The test system of test [8] is Human gammaherpesvirus 4. In words: TPA-induced EBV early antigen activation in Raji cells at 0.32 nmol relative to control.
For test [9], the system named is Raji. Briefly: Survival of Raji cells at 3.2 nmol by trypan blue staining method. The test is classed as functional, Homo sapiens. The essentials: as §1
Test [10] relates to Raji. Briefly: Survival of Raji cells at 0.32 nmol by trypan blue staining method. Format: functional, Homo sapiens. The method, boiled down: as §1

With `COc1cc(/C=C/Cc2ccc(OC)c(OCC=C(C)C)c2O)ccc1OCC=C(C)C`, the EBV-EA activation in the test with Human gammaherpesvirus 4 [1] worked out at 0%; with Human gammaherpesvirus 4 [2] it was 68.6%; with Human gammaherpesvirus 4 [5], 27.5%; in the test on Human gammaherpesvirus 4 [8] it was 89.1%. Further, the Survival in the test with Raji [3] was 70%; in the test on Raji [4], >80%; in the test on Raji [9], >80%; in the test with Raji [10] it was >80%. Moreover, the Activity in the test filed under Mus musculus [6] is recorded as 53%; in the test filed under Mus musculus [7] it was 87%.
`COc1c(C/C=C/c2ccccc2)ccc(OCC=C(C)C)c1OCC=C(C)C`: the EBV-EA activation came out at 0% with Human gammaherpesvirus 4 [1], 64.5% in the test on Human gammaherpesvirus 4 [2], 22.6% with Human gammaherpesvirus 4 [5] and 88.9% in the test on Human gammaherpesvirus 4 [8]. In addition, the Survival with Raji [3] is 70%; in the test on Raji [4] it was >80%; with Raji [9], >80%; in the test with Raji [10] it was >80%. The Activity in the test filed under Mus musculus [6] was 30%.
Turning to `COc1c(O)ccc(C/C=C/c2ccccc2)c1OC`, the EBV-EA activation in the test with Human gammaherpesvirus 4 [1] was found to be 12.5%; in the test with Human gammaherpesvirus 4 [2] it was 74%; in the test on Human gammaherpesvirus 4 [5], 44.3%; in the test on Human gammaherpesvirus 4 [8], 100%. Besides, the Survival with Raji [3] is on record as 60%; in the test on Raji [4], >80%; in the test with Raji [9], >80%; in the test with Raji [10], >80%.
